The target in data set [1] is T1, 5-hydroxytryptamine receptor 2C (Homo sapiens, UniProt P28335).
T1 sequence (P28335 whole entry): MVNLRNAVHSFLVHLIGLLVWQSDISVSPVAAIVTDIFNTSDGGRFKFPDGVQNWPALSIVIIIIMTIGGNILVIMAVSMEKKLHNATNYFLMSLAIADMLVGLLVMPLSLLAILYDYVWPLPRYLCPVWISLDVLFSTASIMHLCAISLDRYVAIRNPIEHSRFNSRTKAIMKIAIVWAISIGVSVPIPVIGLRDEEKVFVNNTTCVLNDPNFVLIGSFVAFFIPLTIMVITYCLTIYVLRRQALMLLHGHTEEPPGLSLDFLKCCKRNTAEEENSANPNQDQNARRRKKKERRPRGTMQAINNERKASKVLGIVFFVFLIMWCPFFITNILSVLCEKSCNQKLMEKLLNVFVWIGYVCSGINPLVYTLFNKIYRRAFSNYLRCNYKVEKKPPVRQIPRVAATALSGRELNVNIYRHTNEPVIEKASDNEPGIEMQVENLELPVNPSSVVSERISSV
In words: Ability to displace [3H]mesulergine binding to human 5-hydroxytryptamine 2C receptor stably expressed in CHO cells. In kind it is cell-based.

A short description of data set [2]: Bioavailability in dog (dose 0.5-2 mg/kg i.v. and p.o.). The note with it: in vivo, po. In kind it is ADME, organism-based, Canis lupus familiaris. The method in brief: (§1)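 Female Beagle dogs (10-12 kg), three per route; i.v. cephalic-vein bolus (1 mL/kg PEG 300/water) and oral gavage (5 mL/kg of 0.5% methocel A4C suspension), 0.5-2 mg/kg. Serial blood to 24 h; plasma extracted with ethyl acetate, LC-MS. Model-independent bioavailability and terminal half-life after i.v. dosing.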

The nature of data set [3]: Terminal half-life following iv dosing in dog. To be noted: in vivo. Format: ADME, organism-based, Canis lupus familiaris. The method in brief: as §1
Data set [4] addresses 5-hydroxytryptamine receptor 2A (Homo sapiens, UniProt P28223). In words: Ability to displace [3H]ketanserin binding to human 5-hydroxytryptamine 2A receptor stably expressed in CHO cells. Format: cell-based. The method in brief:
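Membranes from CHO cells stably expressing human 5-HT2A, homogenized in 50 mM Tris-HCl pH 7.5, at 2 mg wet weight/mL. Ki from nonlinear least-squares regression, geometric mean of at least three determinations.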

The target in data set [5] is D(2) dopamine receptor (Homo sapiens, UniProt P14416). In words: Ability to displace [3H]spiperone binding to CHO cells stably expressing dopamine receptor D2. In kind it is cell-based.
Data set [6] is described as follows: Bioavailability in rat (dose 0.5-2 mg/kg i.v. and p.o.). The note with it: in vivo, po. In kind it is ADME, organism-based. The essentials: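 Male Sprague-Dawley rats (~300 g), jugular-cannulated, three per route. Dosing by i.v. tail-vein bolus and oral gavage, each in a suitable vehicle. Serial jugular blood samples taken; plasma extracted with ethyl acetate against an internal standard. Analysis by LC-MS with single ion recording. F from model-independent parameters.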

The nature of data set [7]: Terminal half-life following iv dosing in rat. To be noted: in vivo. In kind it is ADME, organism-based.
Data set [8] concerns the target T2, Adrenergic receptor alpha-1 (Rattus norvegicus, UniProt P15823+P23944+P43140).
T2 sequence (P15823 whole entry): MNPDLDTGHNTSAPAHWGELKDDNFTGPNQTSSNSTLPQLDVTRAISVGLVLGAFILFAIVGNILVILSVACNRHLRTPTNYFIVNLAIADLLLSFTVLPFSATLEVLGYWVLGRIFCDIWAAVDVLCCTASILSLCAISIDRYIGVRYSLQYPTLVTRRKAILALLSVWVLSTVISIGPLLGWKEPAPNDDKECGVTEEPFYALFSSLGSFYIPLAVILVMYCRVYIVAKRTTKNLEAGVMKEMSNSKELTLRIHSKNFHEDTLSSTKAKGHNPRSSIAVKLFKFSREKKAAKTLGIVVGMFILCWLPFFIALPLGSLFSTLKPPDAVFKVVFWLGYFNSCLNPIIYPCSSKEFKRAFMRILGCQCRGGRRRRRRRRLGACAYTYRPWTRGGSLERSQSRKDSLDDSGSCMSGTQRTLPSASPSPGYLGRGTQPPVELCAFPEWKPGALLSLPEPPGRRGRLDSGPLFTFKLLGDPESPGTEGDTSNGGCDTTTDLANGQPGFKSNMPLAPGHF
T2 sequence (P23944 whole entry): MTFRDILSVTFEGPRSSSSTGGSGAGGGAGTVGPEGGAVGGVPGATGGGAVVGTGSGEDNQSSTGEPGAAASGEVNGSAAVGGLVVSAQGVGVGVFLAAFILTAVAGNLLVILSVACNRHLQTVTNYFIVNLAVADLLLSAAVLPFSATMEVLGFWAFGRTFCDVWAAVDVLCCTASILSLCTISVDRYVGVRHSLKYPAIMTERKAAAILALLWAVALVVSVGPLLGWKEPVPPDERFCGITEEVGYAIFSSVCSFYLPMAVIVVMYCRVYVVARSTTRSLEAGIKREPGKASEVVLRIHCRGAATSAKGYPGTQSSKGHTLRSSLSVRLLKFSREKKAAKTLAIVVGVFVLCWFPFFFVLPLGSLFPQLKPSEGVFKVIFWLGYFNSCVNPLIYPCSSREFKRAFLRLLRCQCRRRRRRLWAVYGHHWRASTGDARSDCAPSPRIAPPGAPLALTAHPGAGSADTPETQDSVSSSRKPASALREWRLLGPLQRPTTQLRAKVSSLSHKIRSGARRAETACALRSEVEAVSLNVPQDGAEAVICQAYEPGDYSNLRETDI
T2 sequence (P43140 whole entry): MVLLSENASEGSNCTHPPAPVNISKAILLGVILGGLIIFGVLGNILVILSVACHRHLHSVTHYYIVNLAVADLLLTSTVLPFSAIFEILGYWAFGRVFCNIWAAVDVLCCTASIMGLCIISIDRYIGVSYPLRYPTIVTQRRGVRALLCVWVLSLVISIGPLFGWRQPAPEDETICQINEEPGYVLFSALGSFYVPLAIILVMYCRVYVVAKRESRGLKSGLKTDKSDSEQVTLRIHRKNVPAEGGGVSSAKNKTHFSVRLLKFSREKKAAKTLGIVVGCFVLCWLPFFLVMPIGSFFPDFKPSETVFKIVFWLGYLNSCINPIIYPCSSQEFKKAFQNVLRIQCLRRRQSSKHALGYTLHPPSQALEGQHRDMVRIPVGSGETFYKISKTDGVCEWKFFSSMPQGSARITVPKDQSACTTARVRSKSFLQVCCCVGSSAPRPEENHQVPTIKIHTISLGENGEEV
Nature of the data set: Ability to displace [3H]-prazosin binding to rat cortical membranes expressing Alpha-1 adrenergic receptors.

Data set [9] is described as follows: Terminal half-life following iv dosing in dog, measured over 48 hr. Format: ADME, organism-based, Canis lupus familiaris. The note with it: in vivo.
Data set [10] is described as follows: Terminal half-life following iv dosing in rat, measured over 48 hr. Format: ADME, organism-based. To be noted: in vivo.
A short description of data set [11]: Area under the concentration-time curve for 0-4 hr after 2 mg/kg po in rat. In kind it is ADME, organism-based. More on the design: time < 4 hr, dose 2 mg/kg, route oral. To be noted: in vivo. The method in brief:
(§2)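 Male Sprague-Dawley rats (~300 g) gavaged at 2 mg/kg (5 mL/kg of 0.5% methocel A4C suspension), five rats; one rat culled per time point up to 4 h for blood. Samples get internal standard and are extracted into ethyl acetate, then LC-MS single ion recording.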

The target of data set [12] is Voltage-gated inwardly rectifying potassium channel KCNH2 (Homo sapiens, UniProt Q12809). In words: Displacement of [3H]dofetilide from HEK cells expressing hERG voltage dependent IKr potassium channel Kv11.1. (Loss of bound radioactivity is the signal in a displacement assay; it reports binding, not function.)
Data set [13] in a line: Maximum blood concentration after oral dosing at 2 mg/kg in rat. Format: ADME, organism-based. More on the design: dose 2 mg/kg, route oral. The essentials:
as §2

The term Ki denotes a measure of affinity in units of concentration, obtained from inhibition or displacement. Read a high Ki as weaker binding. Broadly, the bioavailability is dose-corrected exposure relative to a reference, in per cent. For orientation: half-life means the time needed for the level to fall by half in the phase considered. Low readings indicate rapid decline, high ones slow decline. For orientation: AUC(0-t) means exposure summed from dosing to a finite time, without extrapolation to infinity. A lower AUC(0-t) goes with low exposure. Usually Cmax stands for the peak of the concentration-time curve.

D(2) dopamine receptor, sequence (P14416 whole entry): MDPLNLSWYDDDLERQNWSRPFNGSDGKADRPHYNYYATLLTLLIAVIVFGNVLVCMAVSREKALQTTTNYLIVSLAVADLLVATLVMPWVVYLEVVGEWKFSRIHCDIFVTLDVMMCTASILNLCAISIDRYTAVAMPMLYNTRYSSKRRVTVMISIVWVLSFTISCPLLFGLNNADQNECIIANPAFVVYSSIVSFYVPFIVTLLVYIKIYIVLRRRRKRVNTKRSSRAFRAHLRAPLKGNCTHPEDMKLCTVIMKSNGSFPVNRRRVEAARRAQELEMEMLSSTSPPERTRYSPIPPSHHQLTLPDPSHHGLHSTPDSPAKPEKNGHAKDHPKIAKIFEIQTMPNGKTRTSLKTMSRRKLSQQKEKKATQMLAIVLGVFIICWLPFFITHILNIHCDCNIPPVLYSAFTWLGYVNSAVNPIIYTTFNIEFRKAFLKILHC
5-hydroxytryptamine receptor 2A, sequence (P28223 whole entry): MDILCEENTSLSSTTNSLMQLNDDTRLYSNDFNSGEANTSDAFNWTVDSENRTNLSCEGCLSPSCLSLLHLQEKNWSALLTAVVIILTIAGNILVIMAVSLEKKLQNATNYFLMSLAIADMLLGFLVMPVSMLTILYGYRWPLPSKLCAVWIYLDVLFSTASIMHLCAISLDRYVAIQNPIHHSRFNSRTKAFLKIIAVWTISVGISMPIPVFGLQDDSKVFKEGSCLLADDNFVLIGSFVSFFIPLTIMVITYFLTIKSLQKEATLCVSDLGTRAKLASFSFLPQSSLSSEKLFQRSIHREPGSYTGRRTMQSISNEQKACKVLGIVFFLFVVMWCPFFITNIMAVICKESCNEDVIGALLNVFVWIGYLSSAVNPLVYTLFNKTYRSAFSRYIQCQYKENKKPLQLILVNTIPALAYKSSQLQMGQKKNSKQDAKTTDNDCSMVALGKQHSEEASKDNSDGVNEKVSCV
Voltage-gated inwardly rectifying potassium channel KCNH2, sequence (Q12809 whole entry): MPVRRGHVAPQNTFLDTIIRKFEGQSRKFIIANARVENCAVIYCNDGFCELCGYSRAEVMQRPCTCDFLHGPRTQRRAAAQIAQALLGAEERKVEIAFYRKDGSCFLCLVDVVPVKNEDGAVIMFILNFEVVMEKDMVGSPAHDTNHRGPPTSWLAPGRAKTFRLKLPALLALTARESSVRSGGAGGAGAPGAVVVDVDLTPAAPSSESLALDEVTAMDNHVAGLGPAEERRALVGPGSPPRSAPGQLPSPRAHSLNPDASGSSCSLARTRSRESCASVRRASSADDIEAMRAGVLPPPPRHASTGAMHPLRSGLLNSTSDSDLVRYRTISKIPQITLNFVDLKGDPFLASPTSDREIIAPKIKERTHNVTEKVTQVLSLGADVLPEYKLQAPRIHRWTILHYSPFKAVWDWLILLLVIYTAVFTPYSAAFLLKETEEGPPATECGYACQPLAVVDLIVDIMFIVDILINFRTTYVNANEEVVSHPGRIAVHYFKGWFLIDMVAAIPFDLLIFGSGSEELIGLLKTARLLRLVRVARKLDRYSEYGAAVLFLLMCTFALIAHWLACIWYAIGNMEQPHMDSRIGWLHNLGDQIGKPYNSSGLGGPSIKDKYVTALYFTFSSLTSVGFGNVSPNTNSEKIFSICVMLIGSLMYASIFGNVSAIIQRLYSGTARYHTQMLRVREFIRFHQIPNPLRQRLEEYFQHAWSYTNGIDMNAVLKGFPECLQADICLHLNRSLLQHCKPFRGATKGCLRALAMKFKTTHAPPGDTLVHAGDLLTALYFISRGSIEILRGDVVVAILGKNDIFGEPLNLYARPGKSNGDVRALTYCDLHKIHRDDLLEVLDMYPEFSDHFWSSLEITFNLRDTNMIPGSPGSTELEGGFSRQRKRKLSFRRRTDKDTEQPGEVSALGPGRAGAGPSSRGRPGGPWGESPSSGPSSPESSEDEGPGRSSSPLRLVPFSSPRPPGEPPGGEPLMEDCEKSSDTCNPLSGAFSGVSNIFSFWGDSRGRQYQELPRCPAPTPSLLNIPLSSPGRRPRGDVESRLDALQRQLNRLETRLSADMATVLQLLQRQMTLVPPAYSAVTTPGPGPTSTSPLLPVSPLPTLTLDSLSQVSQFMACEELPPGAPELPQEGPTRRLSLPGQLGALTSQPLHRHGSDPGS

In the case of `F[C@@H]1CCNC[C@H]1c1c(-c2ccccc2)[nH]c2ccccc12`, the inhibition constant (Ki) was 0.019 µM in [1], 0.00043 µM in data set [4], over 1.7 µM in data set [5] and 0.025 µM in data set [8]. Moreover, the bioavailability in data set [2] was determined as 37%; in data set [6] it was 18%. Also, the half-life in data set [3] was 7.4 h; in data set [7] it was 1.4 h.
With `Fc1ccc2c([C@@H]3CNCC[C@H]3F)c(-c3ccccc3)[nH]c2c1`, the results for the half-life in [9] and in [10] were 6.4 h and 12 h, respectively.
With `c1ccc(CCN2CCC(c3c(-c4ccccc4)[nH]c4ccccc34)CC2)cc1`, in data set [2], the bioavailability turned out to be 4%. Besides, the half-life was 9.8 h in data set [3] and 5.3 h in [7]. Moreover, the Ki in data set [4] is 0.00048 µM; in data set [5], 0.35 µM; in [8] it was 0.025 µM.
As for `c1ccc(CCN2[C@@H]3CC[C@H]2CC(c2c(-c4ccccc4)[nH]c4ccccc24)C3)cc1` (stereo not given in full), the Ki came to 0.4 µM in data set [1]; 0.0012 µM in data set [4]; 0.018 µM in data set [12]; 1 µM in data set [5]; 0.25 µM in [8]. The compound further came in with an AUC(0-t) at 4 h in data set [11] of 0.126 µg·h/mL. Moreover, in data set [6], the bioavailability came out at 18%. The peak concentration (Cmax) in data set [13] was found to be 0.21 µg/mL. For the same compound, the half-life in data set [7] was 2.3 h.
